One experiment deals with Stromelysin-1 (Homo sapiens, UniProt P08254). Put plainly: In vitro inhibitory activity against matrix metalloprotease-3 (MMP-3).
Experiment [1] concerns the target Matrix metalloproteinase-9 (Homo sapiens, UniProt P14780). Put plainly: In vitro inhibitory activity against matrix metalloprotease-9 (MMP-9).
A further experiment addresses Collagenase 3 (Homo sapiens, UniProt P45452). Put plainly: In vitro inhibitory activity against matrix metalloprotease-13 (MMP-13).
The next experiment concerns the target T1, Matrilysin (Homo sapiens, UniProt P09237).
T1 sequence (P09237 whole entry): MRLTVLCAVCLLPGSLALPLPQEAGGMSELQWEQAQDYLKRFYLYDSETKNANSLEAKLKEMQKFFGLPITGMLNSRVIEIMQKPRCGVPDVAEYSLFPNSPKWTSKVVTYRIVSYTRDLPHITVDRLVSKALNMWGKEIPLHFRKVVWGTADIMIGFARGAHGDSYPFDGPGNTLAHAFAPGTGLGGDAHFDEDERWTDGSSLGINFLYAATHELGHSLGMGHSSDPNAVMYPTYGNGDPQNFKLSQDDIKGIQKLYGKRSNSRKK
Put plainly: In vitro inhibitory activity against matrix metalloprotease-7 (MMP-7). In a few lines: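 MMP-7 supplied as active enzyme. It was incubated with 8 µM […] in 50 mM Tris-HCl pH 7.5, 10 mM CaCl2, 0.15 M NaCl, 0.05% Brij for 20-30 min at 37 °C with varying inhibitor. The reaction was quenched with 50 mM EDTA and fluorescence read at ex 328/em 393 nm. Activity is expressed as % of uninhibited control, triplicates; IC50 from 4-parameter logistic fit.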

The next experiment addresses T2, Interstitial collagenase (Homo sapiens, UniProt P03956).
T2 sequence (P03956 whole entry): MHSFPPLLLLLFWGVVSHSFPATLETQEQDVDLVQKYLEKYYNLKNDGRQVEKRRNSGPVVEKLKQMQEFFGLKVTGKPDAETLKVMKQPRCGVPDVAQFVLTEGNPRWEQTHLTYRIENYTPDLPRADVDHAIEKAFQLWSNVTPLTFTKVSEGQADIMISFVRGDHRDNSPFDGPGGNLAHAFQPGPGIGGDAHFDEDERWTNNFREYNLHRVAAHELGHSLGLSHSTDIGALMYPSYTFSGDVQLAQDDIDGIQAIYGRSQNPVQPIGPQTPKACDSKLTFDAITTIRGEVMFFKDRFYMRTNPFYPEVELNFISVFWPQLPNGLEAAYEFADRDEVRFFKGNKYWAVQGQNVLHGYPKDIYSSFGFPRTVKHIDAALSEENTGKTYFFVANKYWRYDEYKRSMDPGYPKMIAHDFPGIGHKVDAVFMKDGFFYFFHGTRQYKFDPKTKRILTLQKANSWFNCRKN
Put plainly: In vitro inhibitory activity against matrix metalloprotease-1 (MMP-1).

Matrix metalloproteinase-9, sequence (P14780 whole entry): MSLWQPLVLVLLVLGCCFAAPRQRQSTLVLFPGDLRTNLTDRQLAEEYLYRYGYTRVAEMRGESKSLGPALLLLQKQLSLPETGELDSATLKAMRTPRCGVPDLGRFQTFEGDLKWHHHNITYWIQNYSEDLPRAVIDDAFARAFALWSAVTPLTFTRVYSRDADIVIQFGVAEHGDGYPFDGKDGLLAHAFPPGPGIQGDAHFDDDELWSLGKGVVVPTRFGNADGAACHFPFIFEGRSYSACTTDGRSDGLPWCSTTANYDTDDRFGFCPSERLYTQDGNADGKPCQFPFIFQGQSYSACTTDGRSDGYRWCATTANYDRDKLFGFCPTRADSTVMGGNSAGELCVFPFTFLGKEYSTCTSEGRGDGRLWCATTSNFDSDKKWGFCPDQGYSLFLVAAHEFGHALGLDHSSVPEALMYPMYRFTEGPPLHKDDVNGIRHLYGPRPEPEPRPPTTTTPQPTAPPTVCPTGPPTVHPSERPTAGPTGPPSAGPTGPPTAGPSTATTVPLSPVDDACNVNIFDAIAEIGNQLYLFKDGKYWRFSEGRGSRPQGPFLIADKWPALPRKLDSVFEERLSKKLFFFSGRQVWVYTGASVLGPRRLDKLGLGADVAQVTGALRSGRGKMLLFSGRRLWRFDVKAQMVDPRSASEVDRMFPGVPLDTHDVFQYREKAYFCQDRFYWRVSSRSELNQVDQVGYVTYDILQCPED
Stromelysin-1, sequence (P08254 whole entry): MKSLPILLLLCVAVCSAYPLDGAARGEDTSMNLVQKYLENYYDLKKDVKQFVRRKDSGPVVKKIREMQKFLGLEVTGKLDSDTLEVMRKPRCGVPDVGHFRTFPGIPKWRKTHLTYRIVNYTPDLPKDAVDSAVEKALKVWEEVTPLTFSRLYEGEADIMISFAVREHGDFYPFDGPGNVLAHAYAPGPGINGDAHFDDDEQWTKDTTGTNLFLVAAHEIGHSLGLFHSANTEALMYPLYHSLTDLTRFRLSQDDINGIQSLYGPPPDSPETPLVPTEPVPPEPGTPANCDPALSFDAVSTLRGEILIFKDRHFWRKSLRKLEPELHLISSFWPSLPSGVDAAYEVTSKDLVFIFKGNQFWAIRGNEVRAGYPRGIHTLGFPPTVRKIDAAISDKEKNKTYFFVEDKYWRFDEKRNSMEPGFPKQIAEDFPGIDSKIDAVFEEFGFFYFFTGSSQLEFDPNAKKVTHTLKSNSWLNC

By IC50 is commonly meant the midpoint of a concentration-inhibition curve. Take `COc1ccc(S(=O)(=O)N2CCN(C)CC2C(=O)NO)cc1` (stereo unspecified): the 50% inhibitory concentration (IC50) amounted to 269 nM against Stromelysin-1, 25 nM in experiment [1], 21 nM against Collagenase 3 and 10000 nM against Matrilysin.
As to `COc1ccc(S(=O)(=O)N2CCN(C(=O)COc3ccccc3)CC2C(=O)NO)cc1` (stereo unspecified), the half-inhibitory concentration (IC50) is 9.5 nM on Stromelysin-1, 3 nM in experiment [1], 92 nM at Interstitial collagenase and 908 nM against Matrilysin.
In the case of `CCCCCC(=O)N1CCN(S(=O)(=O)c2ccc(OC)cc2)C(C(=O)NO)C1` (stereo unspecified), the IC50 against Stromelysin-1 amounted to 39 nM; on Interstitial collagenase it was 115 nM; at Matrilysin, 787 nM.
As to `COc1ccc(S(=O)(=O)N2CCN(C(N)=O)CC2C(=O)NO)cc1` (stereo unspecified), the half-maximal inhibitory concentration (IC50) amounted to 20 nM on Stromelysin-1; 2.3 nM in experiment [1]; 115 nM at Interstitial collagenase; 3.6 nM on Collagenase 3; 537 nM at Matrilysin.
For the compound `COc1ccc(S(=O)(=O)N2CCN(C(=O)c3ccno3)CC2C(=O)NO)cc1` (stereo unspecified), the IC50 turned out to be 147 nM against Stromelysin-1 and 62 nM against Interstitial collagenase.
For the compound `COc1ccc(S(=O)(=O)N2CCN(C(=O)NCc3ccccc3)CC2C(=O)NO)cc1` (stereo unspecified), the half-inhibitory concentration (IC50) stood at 17 nM against Stromelysin-1; 3.8 nM in experiment [1]; 99 nM against Interstitial collagenase; 2.4 nM against Collagenase 3; 416 nM on Matrilysin.
`COc1ccc(S(=O)(=O)N2CCN(C(=O)C3CCCCC3)CC2C(=O)NO)cc1` (stereo unspecified): the IC50 against Stromelysin-1 turned out to be 27 nM; in experiment [1] it was 1.8 nM; against Interstitial collagenase it was 219 nM; on Collagenase 3, 1.5 nM; against Matrilysin it was 2170 nM.
For `COc1ccc(S(=O)(=O)N2CCN(C(=O)N3CCOCC3)CC2C(=O)NO)cc1` (stereo unspecified) the same measures were 124 nM, 8.3 nM, 228 nM, 54 nM and 4350 nM.
Regarding `COc1ccc(S(=O)(=O)N2CCN(C(=O)N3CCN(C)CC3)CC2C(=O)NO)cc1` (stereo unspecified), the IC50 worked out at 114 nM against Stromelysin-1; 5 nM in experiment [1]; 354 nM at Interstitial collagenase; 4.1 nM against Collagenase 3; 2690 nM at Matrilysin.
Turning to `COc1ccc(S(=O)(=O)N2CCN(C(=O)N(C)Cc3ccccc3)CC2C(=O)NO)cc1` (stereo unspecified), the 50% inhibitory concentration (IC50) was found to be 38 nM on Stromelysin-1, 322 nM against Interstitial collagenase and 1.8 nM against Collagenase 3.
As to `COc1ccc(S(=O)(=O)N2CCN(Cc3ccccc3)CC2C(=O)NO)cc1` (stereo unspecified), the IC50 came out at 75 nM against Stromelysin-1; 7.6 nM in experiment [1]; 324 nM against Interstitial collagenase; 8 nM against Collagenase 3; 14000 nM against Matrilysin.
On to `COc1ccc(S(=O)(=O)N2CCN(C(=O)OCc3cccnc3)CC2C(=O)NO)cc1` (stereo unspecified), for which the IC50 stood at 8.9 nM against Stromelysin-1; 1.9 nM in experiment [1]; 18 nM on Interstitial collagenase; 1 nM at Collagenase 3; 502 nM against Matrilysin.
Take `COc1ccc(S(=O)(=O)N2CCN(C(=O)c3ccccc3)CC2C(=O)NO)cc1` (stereo unspecified): the results for the 50% inhibitory concentration (IC50) at Stromelysin-1, on Interstitial collagenase and on Matrilysin were 66 nM, 81 nM and 1520 nM, respectively.
Turning to `COc1ccc(S(=O)(=O)N2CCN(S(=O)(=O)c3c(C)noc3C)CC2C(=O)NO)cc1` (stereo unspecified), the half-maximal inhibitory concentration (IC50) against Stromelysin-1 stood at 3.2 nM; in experiment [1] it was 2.4 nM; against Interstitial collagenase, 54 nM; against Collagenase 3, 1.3 nM; on Matrilysin it was 1020 nM.
On to `COc1ccc(S(=O)(=O)N2CCN(C(=O)OC(C)(C)C)CC2C(=O)NO)cc1` (stereo unspecified), for which the half-inhibitory concentration (IC50) stood at 60 nM against Stromelysin-1, 2.3 nM in experiment [1], 81 nM against Interstitial collagenase and 1460 nM on Matrilysin.
Turning to `COc1ccc(S(=O)(=O)N2CCN(C(C)=O)CC2C(=O)NO)cc1` (stereo unspecified), the concentration for half-maximal inhibition (IC50) stood at 18 nM against Stromelysin-1; 1.8 nM in experiment [1]; 73 nM at Interstitial collagenase; 1 nM at Collagenase 3; 821 nM at Matrilysin.
For `COc1ccc(S(=O)(=O)N2CCN(C(=O)OCc3ccccc3)CC2C(=O)NO)cc1` (stereo unspecified), the 50% inhibitory concentration (IC50) was 1.9 nM in experiment [1], 24 nM at Interstitial collagenase, 1.3 nM on Collagenase 3 and 232 nM against Matrilysin.
Take `CCCN(CC1CC1)C(=O)N1CCN(S(=O)(=O)c2ccc(OC)cc2)C(C(=O)NO)C1` (stereo unspecified): the 50% inhibitory concentration (IC50) against Stromelysin-1 was found to be 65 nM; against Collagenase 3 it was 1.1 nM; on Matrilysin, 2090 nM.
With `CCOCCCOC(=O)N1CCN(S(=O)(=O)c2ccc(OC)cc2)C(C(=O)NO)C1` (stereo unspecified), the IC50 worked out at 5.3 nM against Stromelysin-1; 0.6 nM in experiment [1]; 22 nM against Interstitial collagenase; 0.7 nM against Collagenase 3; 483 nM against Matrilysin.
For `COc1ccc(S(=O)(=O)N2CCN(C(=O)c3cccs3)CC2C(=O)NO)cc1` (stereo unspecified), the IC50 amounted to 15 nM on Stromelysin-1; 1.3 nM in experiment [1]; 68 nM against Interstitial collagenase; 1.9 nM on Collagenase 3; 710 nM on Matrilysin.
Regarding `COc1ccc(S(=O)(=O)N2CCN(S(C)(=O)=O)CC2C(=O)NO)cc1` (stereo unspecified), the half-maximal inhibitory concentration (IC50) at Stromelysin-1 was determined as 3.5 nM; in experiment [1], 0.6 nM; at Interstitial collagenase it was 8 nM; on Collagenase 3, 1 nM; against Matrilysin it was 483 nM.
As to `COc1ccc(S(=O)(=O)N2CCN(C(=O)Nc3cccc(OC)c3)CC2C(=O)NO)cc1` (stereo unspecified), the IC50 against Stromelysin-1 was 13 nM; in experiment [1], 4.1 nM; on Interstitial collagenase, 80 nM; against Collagenase 3, 2.8 nM; at Matrilysin, 1100 nM.
Regarding `CCCCCCN(C)C(=O)N1CCN(S(=O)(=O)c2ccc(Br)cc2)C(C(=O)NO)C1` (stereo unspecified), the half-maximal inhibitory concentration (IC50) at Stromelysin-1 turned out to be 175 nM; in experiment [1] it was 13 nM; against Interstitial collagenase, 87 nM; at Collagenase 3, 4.5 nM; at Matrilysin, 1200 nM.
Turning to `COc1ccc(S(=O)(=O)N2CCN(c3nc(-c4ccccc4)cs3)CC2C(=O)NO)cc1` (stereo unspecified), the half-inhibitory concentration (IC50) was found to be 11 nM against Stromelysin-1, 28 nM in experiment [1], 325 nM on Interstitial collagenase and 3290 nM on Matrilysin.
Take `COc1ccc(S(=O)(=O)N2CCN(C(=O)N3CCCCCC3)CC2C(=O)NO)cc1` (stereo unspecified): the half-inhibitory concentration (IC50) was determined as 54 nM on Stromelysin-1, 158 nM against Interstitial collagenase, 2.9 nM at Collagenase 3 and 2690 nM against Matrilysin.
On to `COc1ccc(S(=O)(=O)N2CCN(C(=O)c3snnc3C)CC2C(=O)NO)cc1` (stereo unspecified), for which the IC50 against Stromelysin-1 worked out at 173 nM; in experiment [1] it was 17 nM; against Interstitial collagenase, 1060 nM; at Collagenase 3, 21 nM; at Matrilysin, 6090 nM.
Consider `COc1ccc(S(=O)(=O)N2CCN(S(=O)(=O)c3ccc(OC)cc3)C(C(=O)NO)C2)cc1` (stereo unspecified), for which the IC50 stood at 13 nM at Stromelysin-1; 1.2 nM in experiment [1]; 60 nM against Interstitial collagenase; 1.3 nM against Collagenase 3; 1890 nM against Matrilysin.
In experiment [1], `COc1ccc(S(=O)(=O)N2CCNCC2C(=O)NO)cc1` (stereo unspecified) came in with a half-maximal inhibitory concentration (IC50) of 6.9 nM.
Consider `COc1ccc(S(=O)(=O)N2CCN(C(=O)c3ccco3)CC2C(=O)NO)cc1` (stereo unspecified), for which the IC50 against Stromelysin-1 is 7.5 nM; in experiment [1], 1.6 nM; on Interstitial collagenase, 25 nM; on Collagenase 3, 2.5 nM; at Matrilysin, 642 nM.
In the case of `COc1ccc(S(=O)(=O)N2CCN(C(=O)c3cccnc3)CC2C(=O)NO)cc1` (stereo unspecified), the half-maximal inhibitory concentration (IC50) against Stromelysin-1 came out at 184 nM; in experiment [1], 32 nM; against Interstitial collagenase, 994 nM; at Collagenase 3 it was 57 nM; against Matrilysin, 27700 nM.
Regarding `COc1ccc(S(=O)(=O)N2CCN(C(=O)NCCc3ccccc3)CC2C(=O)NO)cc1` (stereo unspecified), the IC50 at Stromelysin-1 stood at 27 nM; in experiment [1] it was 3.6 nM; at Interstitial collagenase, 70 nM; on Matrilysin it was 824 nM.
As for `COCCN(CCOC)C(=O)N1CCN(S(=O)(=O)c2ccc(Br)cc2)C(C(=O)NO)C1` (stereo unspecified), the IC50 against Stromelysin-1 turned out to be 385 nM; in experiment [1], 20 nM; at Interstitial collagenase it was 49 nM; against Collagenase 3, 3.2 nM; at Matrilysin, 1130 nM.
For `COc1ccc(S(=O)(=O)N2CCN(S(=O)(=O)c3sc(N)nc3C)CC2C(=O)NO)cc1` (stereo unspecified), the concentration for half-maximal inhibition (IC50) on Stromelysin-1 is 2.5 nM; in experiment [1], 2.1 nM; at Interstitial collagenase, 31 nM; against Collagenase 3, 2 nM; against Matrilysin it was 1280 nM.
Turning to `COc1ccc(S(=O)(=O)N2CCN(C(=O)c3ccc(-c4ccccc4)cc3)CC2C(=O)NO)cc1` (stereo unspecified), the IC50 against Stromelysin-1 turned out to be 23 nM; against Interstitial collagenase, 43 nM; against Collagenase 3 it was 0.9 nM; against Matrilysin, 931 nM.
As to `COc1ccc(S(=O)(=O)N2CCN(C(=S)NCc3ccccc3)CC2C(=O)NO)cc1` (stereo unspecified), the IC50 on Stromelysin-1 is 41 nM; in experiment [1], 6.6 nM; on Interstitial collagenase it was 68 nM; against Matrilysin it was 401 nM.
